Inhibition data for 46 compounds are collected here from ChEMBL document CHEMBL1142961, “Novel selective inhibitors of the zinc plasmodial aminopeptidase PfA-M1 as potential antimalarial agents” (J Med Chem, 2007).

Molecules are shown by their SMILES.

For test [1], the target named is T1, Aminopeptidase N (Plasmodium falciparum FcB1/Columbia) (UniProt O96935).
T1 sequence (whole entry): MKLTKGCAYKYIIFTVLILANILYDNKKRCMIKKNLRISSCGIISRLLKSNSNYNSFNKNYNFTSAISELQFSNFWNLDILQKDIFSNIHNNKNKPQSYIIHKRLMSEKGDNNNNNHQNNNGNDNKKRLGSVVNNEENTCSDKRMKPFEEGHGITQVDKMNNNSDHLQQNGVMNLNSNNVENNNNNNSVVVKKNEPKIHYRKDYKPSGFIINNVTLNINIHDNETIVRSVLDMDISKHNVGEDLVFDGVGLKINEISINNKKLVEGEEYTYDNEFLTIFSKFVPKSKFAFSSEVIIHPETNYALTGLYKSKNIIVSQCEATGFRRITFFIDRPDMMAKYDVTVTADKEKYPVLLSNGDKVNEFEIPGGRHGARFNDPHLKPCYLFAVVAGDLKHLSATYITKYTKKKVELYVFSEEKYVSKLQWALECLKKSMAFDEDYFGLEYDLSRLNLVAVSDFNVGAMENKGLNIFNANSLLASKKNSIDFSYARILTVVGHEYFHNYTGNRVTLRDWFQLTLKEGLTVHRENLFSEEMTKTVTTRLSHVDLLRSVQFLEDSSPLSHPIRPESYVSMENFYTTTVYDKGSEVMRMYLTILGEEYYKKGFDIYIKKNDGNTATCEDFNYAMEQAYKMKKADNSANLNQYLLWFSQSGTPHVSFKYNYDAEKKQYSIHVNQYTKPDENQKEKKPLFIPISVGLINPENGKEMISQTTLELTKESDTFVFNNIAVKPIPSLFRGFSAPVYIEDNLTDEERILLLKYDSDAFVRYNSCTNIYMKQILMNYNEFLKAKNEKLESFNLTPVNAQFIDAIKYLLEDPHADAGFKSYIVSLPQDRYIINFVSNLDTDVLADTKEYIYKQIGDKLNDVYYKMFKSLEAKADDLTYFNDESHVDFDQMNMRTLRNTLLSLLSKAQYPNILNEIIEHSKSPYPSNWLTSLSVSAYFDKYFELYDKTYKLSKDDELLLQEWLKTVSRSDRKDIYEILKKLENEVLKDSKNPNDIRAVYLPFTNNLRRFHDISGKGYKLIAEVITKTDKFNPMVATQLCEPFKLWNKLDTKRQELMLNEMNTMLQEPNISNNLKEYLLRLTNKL
Kind of test: Inhibition of Plasmodium falciparum FcB1 M1 aminopeptidase at 10 uM. An outline of the steps: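 Native enzyme purified from P. falciparum FcB1, diluted 10-fold in 25 mM Tris-HCl pH 7.4. Preincubated with inhibitor for 10 min at room temperature, then Leu-pNA substrate added (0.3 mM stock, Km 0.099 mM). Kinetics followed at 405 nm at room temperature. Initial velocities normalized to a no-inhibitor control. Single-point screen at 10 µM; IC50 from velocity versus inhibitor concentration curves. Bestatin used as reference.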

Test [2] has as its target T2, Aminopeptidase N (Sus scrofa) (UniProt P15145).
T2 sequence (whole entry): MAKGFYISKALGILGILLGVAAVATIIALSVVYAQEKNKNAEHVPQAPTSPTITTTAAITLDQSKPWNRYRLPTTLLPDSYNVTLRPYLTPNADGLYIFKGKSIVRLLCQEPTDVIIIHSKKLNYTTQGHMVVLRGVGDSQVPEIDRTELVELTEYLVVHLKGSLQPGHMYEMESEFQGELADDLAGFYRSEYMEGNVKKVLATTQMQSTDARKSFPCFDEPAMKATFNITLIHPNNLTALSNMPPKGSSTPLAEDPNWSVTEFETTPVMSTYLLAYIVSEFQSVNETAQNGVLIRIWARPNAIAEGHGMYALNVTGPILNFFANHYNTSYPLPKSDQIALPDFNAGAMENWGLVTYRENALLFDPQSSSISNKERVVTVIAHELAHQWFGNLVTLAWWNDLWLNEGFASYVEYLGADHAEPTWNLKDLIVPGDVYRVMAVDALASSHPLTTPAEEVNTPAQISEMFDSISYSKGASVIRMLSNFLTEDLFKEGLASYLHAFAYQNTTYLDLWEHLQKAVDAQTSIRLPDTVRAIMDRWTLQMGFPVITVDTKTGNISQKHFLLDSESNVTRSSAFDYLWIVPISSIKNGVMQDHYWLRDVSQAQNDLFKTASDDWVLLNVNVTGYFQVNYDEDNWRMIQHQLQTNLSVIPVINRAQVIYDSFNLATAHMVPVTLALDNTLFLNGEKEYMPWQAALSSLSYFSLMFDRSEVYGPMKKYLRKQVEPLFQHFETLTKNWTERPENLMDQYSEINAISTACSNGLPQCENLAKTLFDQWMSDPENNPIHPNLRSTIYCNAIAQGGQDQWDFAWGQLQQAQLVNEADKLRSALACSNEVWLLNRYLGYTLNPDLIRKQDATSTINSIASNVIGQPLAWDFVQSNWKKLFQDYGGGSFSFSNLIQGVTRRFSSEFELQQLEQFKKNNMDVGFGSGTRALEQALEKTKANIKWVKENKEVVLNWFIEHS
The experiment in a line: Inhibition of pig kidney microsomal APN at 10 uM. In short, it runs like this: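 Porcine kidney microsomal APN (ammonium sulfate suspension) diluted 600-fold in 25 mM Tris-HCl pH 7.4. Preincubated with inhibitor for 10 min at room temperature, then Leu-pNA added (0.3 mM stock). Hydrolysis followed at 405 nm at room temperature. Rates normalized to a no-inhibitor control. Single point at 10 µM; IC50 from concentration-velocity curves. Bestatin used as reference.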

Consider `O=C(NO)C(Cc1cccc(Oc2ccccc2)c1)C(=O)N1CCC2(CCNc3ccccc3O2)CC1` (configuration not stated), for which the inhibition – broadly, the relative decrease from the control value, in per cent – was 48% in test [1] and 81% in test [2].

Consider `O=C(NO)C(Cc1ccccc1)C(=O)NCCc1ccccn1` (configuration not stated), for which the inhibition was 29% in test [1] and 47% in test [2].

Consider `O=C(CC(=O)N1CCN(Cc2ccccc2)CC1)NO`, for which the inhibition was found to be 8% in test [1] and 23% in test [2].

For the compound `NC(C(=O)NO)C(=O)N1CCC(n2c(=O)[nH]c3ccccc32)CC1` (configuration not stated), the inhibition in test [1] turned out to be 12%; in test [2] it was 34%.

Turning to `O=C(NO)C(Cc1cccc(Oc2ccccc2)c1)C(=O)N(CCc1ccccc1)Cc1ccccc1` (configuration not stated), the inhibition is 38% in test [1] and 67% in test [2].

As for `CC(C)CC(C(=O)NO)C(=O)NCCC(c1ccccc1)c1ccccc1` (configuration not stated), the inhibition in test [1] stood at 76%; in test [2] it was 102%.

On to `CC(C)CC(C(=O)NO)C(=O)N1CCN(Cc2ccccc2)CC1` (configuration not stated), for which the inhibition is 29% in test [1] and 28% in test [2].

Consider `NC(C(=O)NO)C(=O)N1CCN(c2ccccc2)CC1` (configuration not stated), for which the inhibition is -2% in test [1] and 11% in test [2].

For `O=C(NO)C(Cc1cccc(Oc2ccccc2)c1)C(=O)NCCC(c1ccccc1)c1ccccc1` (configuration not stated), the inhibition in test [1] came to 50%; in test [2], 59%.

`CN(CCCNC(=O)C(Cc1ccccc1)C(=O)NO)c1ccccc1` (configuration not stated): the inhibition came to 67% in test [1] and 46% in test [2].

For `O=C(CC(=O)N1CCC2(CC1)C(=O)NCN2c1ccccc1)NO`, the results for the inhibition in test [1] and in test [2] were 5% and 19%, respectively.

For the compound `CN(CCCCc1ccccc1)C(=O)CC(=O)NO`, the figures for the inhibition in test [1] and in test [2] were -4% and 11%, respectively.

As for `O=C(NO)C(Cc1cccc(Oc2ccccc2)c1)C(=O)N[C@H]1CCN(Cc2ccccc2)C1` (some centres not stated), the inhibition in test [1] was determined as 41%; in test [2], 86%.

In the case of `NC(C(=O)NO)C(=O)NCc1ccc(F)cc1` (configuration not stated), the figures for the inhibition in test [1] and in test [2] were 9% and 18%, respectively.

Regarding `NC(C(=O)NO)C(=O)NC1CCN(Cc2ccccc2)CC1` (configuration not stated), the inhibition in test [1] is -4%; in test [2], 25%.

Consider `O=C(NO)C(Cc1cccc(Oc2ccccc2)c1)C(=O)NCCc1ccccn1` (configuration not stated), for which the inhibition in test [1] was determined as 67%; in test [2], 85%.

In the case of `NC(C(=O)NO)C(=O)NCCCCc1ccccc1` (configuration not stated), the inhibition turned out to be 56% in test [1] and 42% in test [2].

For `CN(CCCCc1ccccc1)C(=O)C(Cc1cccc(Oc2ccccc2)c1)C(=O)NO` (configuration not stated), the values for the inhibition in test [1] and in test [2] were 80% and 95%, respectively.

With `O=C(CC(=O)NCCc1ccccn1)NO`, the inhibition is -2% in test [1] and 16% in test [2].

Turning to `O=C(CC(=O)NCc1cccc(-c2ccccc2)c1)NO`, the results for the inhibition in test [1] and in test [2] were 28% and 66%, respectively.

With `O=C(CC(=O)NCCNc1cccc2ccccc12)NO`, the inhibition in test [1] is 0%; in test [2], 14%.

In the case of `O=C(CC(=O)N1CCc2ccccc2C1)NO`, the inhibition in test [1] was -3%; in test [2] it was 19%.

Take `Cc1ccccc1CNC(=O)C(CC(C)C)C(=O)NO` (configuration not stated): the inhibition in test [1] stood at 88%; in test [2], 98%.

Turning to `NC(C(=O)NO)C(=O)N1CCC2(CC1)C(=O)NCN2c1ccccc1` (configuration not stated), the inhibition in test [1] was -6%; in test [2] it was 43%.

Regarding `NC(C(=O)NO)C(=O)N[C@H]1CCN(Cc2ccccc2)C1` (some centres not stated), the inhibition in test [1] worked out at 2%; in test [2], 37%.

For `CN(CCCNC(=O)C(Cc1cccc(Oc2ccccc2)c1)C(=O)NO)c1ccccc1` (configuration not stated), the inhibition in test [1] stood at 77%; in test [2] it was 83%.

In the case of `O=C(NO)C(Cc1ccccc1)C(=O)NC1CCN(Cc2ccccc2)CC1` (configuration not stated), the results for the inhibition in test [1] and in test [2] were 3% and 21%, respectively.

As for `O=C(NO)C(Cc1cccc(Oc2ccccc2)c1)C(=O)NC1Cc2ccccc2C1` (configuration not stated), the inhibition in test [1] amounted to 43%; in test [2], 72%.

In the case of `CC(C)CC(C(=O)NO)C(=O)NCc1cccnc1` (configuration not stated), the values for the inhibition in test [1] and in test [2] were -4% and 30%, respectively.

As for `O=C(CC(=O)NC1Cc2ccccc2C1)NO`, the inhibition is -2% in test [1] and 12% in test [2].

`O=C(NO)C(Cc1ccccc1)C(=O)N1CCC(n2c(=O)[nH]c3ccccc32)CC1` (configuration not stated): the figures for the inhibition in test [1] and in test [2] were -1% and 56%, respectively.

For `CC(C)CN(CCCCc1ccccc1)C(=O)C(N)C(=O)NO` (configuration not stated), the values for the inhibition in test [1] and in test [2] were 37% and -1%, respectively.

For `O=C(NO)C(Cc1cccc(Oc2ccccc2)c1)C(=O)NCc1cccnc1` (configuration not stated), the inhibition is 99% in test [1] and 85% in test [2].

As to `O=C(NO)C(Cc1cccc(Oc2ccccc2)c1)C(=O)NCCNc1cccc2ccccc12` (configuration not stated), the values for the inhibition in test [1] and in test [2] were 66% and 78%, respectively.

For `NC(C(=O)NO)C(=O)NCCc1ccccn1` (configuration not stated), the inhibition is -7% in test [1] and 22% in test [2].

Consider `O=C(NO)C(Cc1ccccc1)C(=O)NCCNc1cccc2ccccc12` (configuration not stated), for which the inhibition in test [1] came to 59%; in test [2], 76%.

`NC(C(=O)NO)C(=O)NCCC(c1ccccc1)c1ccccc1` (configuration not stated): the inhibition in test [1] is 8%; in test [2], 62%.

With `O=C(NO)C(Cc1ccccc1)C(=O)NCc1ccc(C(F)(F)F)cc1` (configuration not stated), the inhibition is 67% in test [1] and 75% in test [2].

For `O=C(NO)C(Cc1ccccc1)C(=O)NCCC(c1ccccc1)c1ccccc1` (configuration not stated), the figures for the inhibition in test [1] and in test [2] were 65% and 83%, respectively.

On to `CC(C)CN(CCCCc1ccccc1)C(=O)C(Cc1cccc(Oc2ccccc2)c1)C(=O)NO` (configuration not stated), for which the inhibition amounted to 36% in test [1] and 52% in test [2].

`O=C(NO)C(Cc1cccc(Oc2ccccc2)c1)C(=O)NCc1cccc(-c2ccccc2)c1` (configuration not stated): the inhibition in test [1] was 41%; in test [2], 81%.

As for `O=C(NO)C(Cc1ccccc1)C(=O)N1CCN(Cc2ccc3c(c2)OCO3)CC1` (configuration not stated), the figures for the inhibition in test [1] and in test [2] were 53% and 29%, respectively.

For the compound `O=C(CC(=O)NCCC(c1ccccc1)c1ccccc1)NO`, the inhibition in test [1] stood at 50%; in test [2] it was 87%.

Regarding `CC(C)CC(C(=O)NO)C(=O)N1CCC(n2c(=O)[nH]c3ccccc32)CC1` (configuration not stated), the inhibition in test [1] came to 15%; in test [2], 54%.

As to `CN(Cc1ccccc1)C(=O)C(N)C(=O)NO` (configuration not stated), the values for the inhibition in test [1] and in test [2] were -1% and 29%, respectively.

As for `NC(C(=O)NO)C(=O)NCc1cccc(Oc2ccccc2)c1` (configuration not stated), the inhibition in test [1] was 51%; in test [2], 31%.
